According to ChEMBL document CHEMBL1255347, “Multiclonal outbreak of Klebsiella pneumoniae producing extended-spectrum beta-lactamase CTX-M-2 and novel variant CTX-M-59 in a neonatal intensive care unit in Brazil” (2008):
≈ marks a conversion by molar mass, not a printed value.

Tests used:
Assay type in all cases: functional
Klebsiella pneumoniae [1] = assay: Antimicrobial activity against CTX-M-2 producing Klebsiella pneumoniae with PFGE pulsotype A by Etest
Method in brief: (§1)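 Clinical K. pneumoniae isolates from a neonatal ICU outbreak near São Paulo were typed by XbaI PFGE using Tenover criteria. Cultures were grown in LB broth at 37°C. Etest MICs followed the manufacturer's instructions, with cefotaxime and ceftazidime each tested with and without clavulanic acid.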

Klebsiella pneumoniae [2] = assay: Antimicrobial activity against CTX-M-2 producing Klebsiella pneumoniae with PFGE pulsotype B by Etest; method in brief: as §1
Klebsiella pneumoniae [3] = assay: Antimicrobial activity against CTX-M-59 producing Klebsiella pneumoniae with PFGE pulsotype C by Etest
Klebsiella pneumoniae [4] = assay: Antimicrobial activity against SHV-5 producing Klebsiella pneumoniae with PFGE pulsotype D by Etest; method in brief: as §1
Klebsiella pneumoniae [5] = assay: Antimicrobial activity against CTX-M-59 producing Klebsiella pneumoniae with PFGE pulsotype E by Etest
Klebsiella pneumoniae [6] = assay: Antimicrobial activity against CTX-M-2 producing Klebsiella pneumoniae with PFGE pulsotype F by Etest
Klebsiella pneumoniae [7] = assay: Antimicrobial activity against CTX-M-59 producing Klebsiella pneumoniae with PFGE pulsotype G by Etest; method in brief: as §1
Klebsiella pneumoniae [8] = assay: Antimicrobial activity against CTX-M-2 producing Klebsiella pneumoniae with PFGE pulsotype H by Etest; method in brief: as §1
Klebsiella pneumoniae [9] = assay: Antimicrobial activity against CTX-M-2 producing Klebsiella pneumoniae with PFGE pulsotype I by Etest
Klebsiella pneumoniae [10] = assay: Antimicrobial activity against CTX-M-2 producing Klebsiella pneumoniae with PFGE pulsotype J by Etest
Escherichia coli [11] = assay: Antimicrobial activity against Escherichia coli str. K-12 substr. DH10B harboring plasmid CTX-M-2; conditions: K-12 DH10B
Method in brief: (§2)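 blaCTX-M PCR products were cut with XbaI/BamHI and cloned into pBC-SK(−), then electroporated into E. coli DH10B. Transformants were selected on LB agar with ampicillin 50 μg/ml and chloramphenicol 30 μg/ml, and sequences were confirmed. These clones were used for β-lactam MICs, with and without clavulanic acid.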

Escherichia coli [12] = assay: Antimicrobial activity against Escherichia coli str. K-12 substr. DH10B harboring plasmid CTX-M-59; conditions: K-12 DH10B; method in brief: as §2
Klebsiella pneumoniae [13] = assay: Antimicrobial activity against CTX-M-2 and TEM-1 producing Klebsiella pneumoniae transconjugants/transformants with PFGE pulsotype A by Etest
Method in brief: (§3)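 The recipient was E. coli XL1-Blue Rifr NAr. Plasmids moved by broth mating, with transconjugants selected on LB agar containing ampicillin, rifampin and nalidixic acid, each at 50 μg/ml. Where mating failed, alkaline-lysis plasmid extracts were electroporated and selected on ampicillin 50 μg/ml. β-lactam MICs were read by Etest, with and without clavulanic acid.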

Klebsiella pneumoniae [14] = assay: Antimicrobial activity against CTX-M-2 and TEM-1 producing Klebsiella pneumoniae transconjugants/transformants with PFGE pulsotype B by Etest; method in brief: as §3
Klebsiella pneumoniae [15] = assay: Antimicrobial activity against CTX-M-59 and TEM-1 producing Klebsiella pneumoniae transconjugants/transformants with PFGE pulsotype C by Etest; method in brief: as §3
Klebsiella pneumoniae [16] = assay: Antimicrobial activity against SHV-5 producing Klebsiella pneumoniae transconjugants/transformants with PFGE pulsotype D by Etest; method in brief: as §3
Klebsiella pneumoniae [17] = assay: Antimicrobial activity against CTX-M-59 and TEM-1 producing Klebsiella pneumoniae transconjugants/transformants with PFGE pulsotype E by Etest; method in brief: as §3
Klebsiella pneumoniae [18] = assay: Antimicrobial activity against CTX-M-2 and TEM-1 producing Klebsiella pneumoniae transconjugants/transformants with PFGE pulsotype F by Etest; method in brief: as §3
Klebsiella pneumoniae [19] = assay: Antimicrobial activity against CTX-M-59 and TEM-1 producing Klebsiella pneumoniae transconjugants/transformants with PFGE pulsotype G by Etest; method in brief: as §3
Klebsiella pneumoniae [20] = assay: Antimicrobial activity against CTX-M-2 and TEM-1 producing Klebsiella pneumoniae transconjugants/transformants with PFGE pulsotype H by Etest; method in brief: as §3
Klebsiella pneumoniae [21] = assay: Antimicrobial activity against CTX-M-2 and TEM-1 producing Klebsiella pneumoniae transconjugants/transformants with PFGE pulsotype I by Etest; method in brief: as §3
Klebsiella pneumoniae [22] = assay: Antimicrobial activity against CTX-M-2 and TEM-1 producing Klebsiella pneumoniae transconjugants/transformants with PFGE pulsotype J by Etest; method in brief: as §3

SMILES | MIC (Klebsiella pneumoniae [1]) [µg/mL] | MIC (Klebsiella pneumoniae [2]) [µg/mL] | MIC (Klebsiella pneumoniae [3]) [µg/mL] | MIC (Klebsiella pneumoniae [4]) [µg/mL] | MIC (Klebsiella pneumoniae [5]) [µg/mL] | MIC (Klebsiella pneumoniae [6]) [µg/mL] | MIC (Klebsiella pneumoniae [7]) [µg/mL] | MIC (Klebsiella pneumoniae [8]) [µg/mL] | MIC (Klebsiella pneumoniae [9]) [µg/mL] | MIC (Klebsiella pneumoniae [10]) [µg/mL] | MIC (Escherichia coli [11]) [µg/mL] | MIC (Escherichia coli [12]) [µg/mL] | MIC (Klebsiella pneumoniae [13]) [µg/mL] | MIC (Klebsiella pneumoniae [14]) [µg/mL] | MIC (Klebsiella pneumoniae [15]) [µg/mL] | MIC (Klebsiella pneumoniae [16]) [µg/mL] | MIC (Klebsiella pneumoniae [17]) [µg/mL] | MIC (Klebsiella pneumoniae [18]) [µg/mL] | MIC (Klebsiella pneumoniae [19]) [µg/mL] | MIC (Klebsiella pneumoniae [20]) [µg/mL] | other results
C[C@@H](O)[C@H]1C(=O)N2C(C(=O)O)=C(S[C@@H]3CN[C@H](C(=O)Nc4cccc(C(=O)O)c4)C3)[C@H](C)[C@H]12 | 1.5 (≈ 3.15 µM) | 1 (≈ 2.1 µM) | 1.5 (≈ 3.15 µM) | 0.094 (≈ 0.198 µM) | 1.5 (≈ 3.15 µM) | 1.5 (≈ 3.15 µM) | 1.5 (≈ 3.15 µM) | 2 (≈ 4.21 µM) | 1 (≈ 2.1 µM) | 1.5 (≈ 3.15 µM) | 0.016 (≈ 0.0336 µM) | 0.016 (≈ 0.0336 µM) | 0.125 (≈ 0.263 µM) | 0.125 (≈ 0.263 µM) | 0.064 (≈ 0.135 µM) | 0.012 (≈ 0.0252 µM) | 0.094 (≈ 0.198 µM) | 0.125 (≈ 0.263 µM) | 0.125 (≈ 0.263 µM) | 0.094 (≈ 0.198 µM) | MIC (Klebsiella pneumoniae [21]): 0.032 µg/mL (≈ 0.0673 µM); MIC (Klebsiella pneumoniae [22]): 0.094 µg/mL (≈ 0.198 µM)
CO/N=C(\C(=O)N[C@@H]1C(=O)N2C(C(=O)[O-])=C(C[N+]3(C)CCCC3)CS[C@H]12)c1csc(N)n1 |  | 128 (≈ 266 µM) | 256 (≈ 533 µM) | 4 (≈ 8.32 µM) |  | > 256 | 32 (≈ 66.6 µM) | > 256 | 256 (≈ 533 µM) | 12 (≈ 25 µM) | 4 (≈ 8.32 µM) | 4 (≈ 8.32 µM) |  | 256 (≈ 533 µM) |  | 1.5 (≈ 3.12 µM) |  |  |  |  | 
C[C@H]1[C@H](NC(=O)/C(=N\OC(C)(C)C(=O)O)c2csc(N)n2)C(=O)N1S(=O)(=O)O [AZTREONAM] | 24 (≈ 55.1 µM) | 48 (≈ 110 µM) | 32 (≈ 73.5 µM) | 256 (≈ 588 µM) | 32 (≈ 73.5 µM) | 256 (≈ 588 µM) | 64 (≈ 147 µM) | 48 (≈ 110 µM) | 24 (≈ 55.1 µM) | 128 (≈ 294 µM) | 12 (≈ 27.6 µM) | 12 (≈ 27.6 µM) | > 256 | 256 (≈ 588 µM) | > 256 | > 256 | 48 (≈ 110 µM) | > 256 | > 256 | > 256 | MIC (Klebsiella pneumoniae [21]): > 256 µg/mL; MIC (Klebsiella pneumoniae [22]): > 256 µg/mL
